Legend:
[1] = test system: Panel (Carcinoma cell lines); assay: Average log GI50 value against a panel of human cancer cell lines; format: functional
How it was run: (§1)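 NCI in vitro human tumor cell line screening panel; each compound tested at a minimum of five concentrations at 10-fold dilutions, highest 100 µM, over a 48 h assay. GI50 is the molar concentration giving 50% growth inhibition. TGI and LC50 were also derived, and the average log GI50 was taken across all lines tested.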

[2] = test system: RPMI-8226; assay: Growth inhibitory activity determined against RPMI-8226 leukemia cell line; format: functional; settings: Homo sapiens; how it was run: as §1
[3] = test system: Panel (Carcinoma cell lines); assay: The molar drug concentration required for 50% growth inhibition; format: functional; settings: Homo sapiens; how it was run: as §1
[4] = test system: MCF7; assay: Growth inhibitory activity determined against MCF-7/ADR-RES breast cancer cell line; format: functional; settings: Homo sapiens; how it was run: as §1
[5] = test system: MCF7; assay: Growth inhibitory activity determined against MCF-7 breast cancer cell line; format: functional; settings: Homo sapiens; how it was run: as §1
[6] = test system: BT-549; assay: Cytotoxicity against BT-549 breast cancer cell line; format: functional; settings: Homo sapiens; how it was run: as §1
[7] = test system: MDA-MB-231; assay: Growth inhibitory activity determined against MDA-MB-231/ATCC breast cancer cell line; format: functional; settings: Homo sapiens; how it was run: as §1
[8] = test system: MOLT-4; assay: Growth inhibitory activity determined against MOLT-4 leukemia cell line.; format: functional; settings: Homo sapiens; how it was run: as §1
[9] = test system: HL-60; assay: Compound was evaluated for its effect on the growth of HL 60 human leukemia cells; format: functional, cell-based
How it was run: (§2)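 HL-60 human leukemia cells were grown for 24 h with compound. Growth was measured as the increase in cell number from time zero, and the IC50 was taken from that growth. Mitotic arrest was scored as the fraction of cells with condensed chromosomes after 24 h at 10 µM.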

[10] = test system: MDA-MB-4; assay: Cytotoxicity against MDA-MB-435 breast cancer cell line; format: functional; settings: Homo sapiens; how it was run: as §1
[11] = test system: CCRF-CEM; assay: Growth inhibitory activity determined against CCRF-CEM leukemia cell line; format: functional; settings: Homo sapiens; how it was run: as §1
[12] = test system: MDA-N; assay: Cytotoxicity against MDA-N breast cancer cell line; format: functional; settings: Homo sapiens; how it was run: as §1
[13] = test system: Hs-578T; assay: Growth inhibitory activity determined against HS 578 T breast cancer cell line; format: functional; settings: Homo sapiens; how it was run: as §1
[14] = test system: SR; assay: Growth inhibitory activity determined against SR leukemia cell line; format: functional; settings: Homo sapiens; how it was run: as §1
[15] = target: T1, Tubulin (Bos taurus, UniProt Q6B856+Q862L2+Q862F3); assay: (§3) Inhibitory activity against purified bovine brain tubulin.; format: functional
How it was run: (§4)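 Tubulin assembly: drug and tubulin were preincubated in glutamate for 15 min at 30 °C, then chilled on ice. GTP was added and assembly started by a 0→30 °C jump in a recording spectrophotometer. After 20 min, mixtures were chilled to 0 °C to confirm reversibility. IC50 was taken from inhibition of the extent of assembly across a drug concentration series (n = 3, SD).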

[16] = target: Tubulin alpha chain (Sus scrofa) (UniProt P02550); settings: Homo sapiens; 5.0 uM
[17] = target: Tubulin alpha chain (Sus scrofa) (UniProt P02550); settings: Homo sapiens; 1.0 uM
[18] = target: T1, Tubulin; assay: as §3; how it was run: as §4
[19] = test system: HL-60; assay: Inhibitory activity against HL 60 cells; format: functional, cell-based; settings: Homo sapiens; how it was run: as §2

Sequence of Tubulin alpha chain (Sus scrofa) (P02550 whole entry, looked up): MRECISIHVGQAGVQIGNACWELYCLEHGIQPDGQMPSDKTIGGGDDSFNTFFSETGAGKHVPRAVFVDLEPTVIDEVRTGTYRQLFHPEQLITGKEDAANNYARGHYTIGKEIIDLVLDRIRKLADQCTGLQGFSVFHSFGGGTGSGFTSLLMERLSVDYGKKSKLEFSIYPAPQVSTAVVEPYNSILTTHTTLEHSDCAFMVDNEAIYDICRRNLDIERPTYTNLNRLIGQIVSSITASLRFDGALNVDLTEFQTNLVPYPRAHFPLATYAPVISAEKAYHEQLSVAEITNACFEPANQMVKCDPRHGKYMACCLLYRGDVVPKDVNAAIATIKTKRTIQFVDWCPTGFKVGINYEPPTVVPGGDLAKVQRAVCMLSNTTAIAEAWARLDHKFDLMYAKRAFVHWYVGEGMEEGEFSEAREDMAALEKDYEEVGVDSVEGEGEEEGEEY

In the case of `COC(=O)CCc1cc(O)c2c(c1)[C@@H](C(=O)OC)[C@H](c1ccc(O)c(O)c1)O2`, the “log GI50” value [1] is reported as -4.97.

`COC(=O)/C=C/c1cc(O)c2c(c1)[C@@H](C(=O)OC)[C@H](c1ccc(O)c(O)c1)O2` showed a GI50 [2] of 0.055 µM, a GI50 [3] of 0.3 µM and a GI50 [4] of 0.054 µM. For the same molecule, the GI50 [5] was 0.029 µM, the GI50 [6] was under 0.01 µM and the GI50 [7] was 0.05 µM. For the same molecule, the GI50 [8] was 0.081 µM, the IC50 [9] was 0.2 µM and the GI50 [10] was under 0.01 µM. The GI50 [11] was 0.033 µM, the GI50 [12] was under 0.01 µM and the GI50 [13] was 0.045 µM. For the same molecule, the GI50 [14] was 0.069 µM and the GI50 [1] was 0.288 µM.

With `COC(=O)/C=C/c1cc(OC)c2c(c1)[C@@H](C(=O)OC)[C@H](c1ccc(O)c(OC)c1)O2` the GI50 [3] was 3.3 µM and the IC50 [15] was over 40 µM.

With `COc1ccc(/C=C\c2cc(OC)c(OC)c(OC)c2)cc1O` the inhibition [16] was 100% and the inhibition [17] was 88%.

With `COC(=O)/C=C/c1cc(OC)c2c(c1)[C@@H](C(=O)OC)[C@H](c1ccc(OC)c(OC)c1)O2` the GI50 [3] was 5.1 µM, the IC50 [18] was over 40 µM and the IC50 [15] was over 40 µM. It also gave an IC50 [19] of 0.08 µM.

For `OCCCc1cc(O)c2c(c1)[C@@H](CO)[C@H](c1ccc(O)c(O)c1)O2`, the “log GI50” value [1] was -4.01.

— ChEMBL document CHEMBL1132166, “Synthesis and biological evaluation of dihydrobenzofuran lignans and related compounds as potential antitumor agents that inhibit tubulin polymerization” (J Med Chem, 1999)
